# Test: Toxicity liver stage against HepG2, at 10uM
# Assay type: cell-based
# Parameters: test concentration 10 uM, cell line HepG2-A16-CD81EGFP
# Settings: human, HepG2-A16-CD81EGFP cells; read-out: INHIBITION
# In short: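 Uninfected HepG2-A16-CD81EGFP cells, 3 × 10^3 per well, 1536-well, plated on prespotted compound at 10 μM final, parasite-free screening media added to match infected plates; puromycin 10 μM positive, DMSO 0.5% negative; run in parallel with 48 h PbLuc assay at 37 °C, 5% CO2; viability by CellTiter-Glo luminescence, normalized to controls.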
row,Structure (SMILES),cytotoxicity at 10 µM
1,C=C(C)CSc1nnc(CCNC(=O)OC(C)(C)C)o1,8.94%
2,CCCC(=O)N(CCN1CCOCC1)c1nc2c(OC)ccc(C)c2s1,-5.02%
3,Cn1c(=O)c2cc(C(=O)NCCc3ccccc3)ccc2n(C)c1=O,-13.8%
4,Cc1noc(C)c1CNCc1nn(-c2ccccc2)c2c1CCC2,1.83%
5,CCN(CC)C(=O)CC[C@@H]1CNC(=O)[C@@H]2C[C@H](NC(=O)C3CC3)CN12,5.76%
6,COCCn1ccc2cc(C(=O)N3CCN(S(C)(=O)=O)CC3)ccc21,-6.63%
7,Cc1nnc(C2CCN(C(=O)c3ccc(-n4cccc4)cc3)CC2)s1,6.4%
8,Cc1ccc(S(=O)(=O)NCC2(O)CCOc3ccccc32)s1 (stereo not given),5.33%
9,N#Cc1ccc(OC2CCN(C(=O)c3ccc(Br)o3)CC2)nc1,11.2%
10,CN(C)c1ccc2c(c1)CN(C(=O)c1ccco1)C2c1cnco1 (stereo not given),31.9%
11,Cc1noc(C2CCC3(CCN(C(=O)c4ccn(C)n4)CC3)O2)n1 (stereo not given),7.57%
12,Cn1cc(CN2CCC(F)(F)C3(CCN(c4cccc(F)c4)C3)C2)cn1 (stereo not given),45.9%
13,O=C(NCc1ccco1)[C@@H]1C[C@H]2OCC[C@H]2N(c2ncc(F)cn2)C1,-0.113%
14,CC1(C)CC(=O)c2cnc3nc(N4CCCC4)[nH]c(=O)c3c2C1,-2%
15,Cn1cnnc1S(=O)(=O)C1CCN(S(=O)(=O)c2c(Cl)cccc2Cl)CC1,-14.2%
16,O=C1CC2(CCN(S(=O)(=O)c3cccs3)C2)CN1c1ccccc1 (stereo not given),5.08%
17,C[C@H]1C[C@@H]2CCN(C(=O)c3ccncn3)C[C@H]2O1,-18.4%
18,Cc1cccc(Cn2cc(Br)c(NS(C)(=O)=O)n2)c1,-0.08%
19,COCC(=O)NCCn1nc(-c2cc(C)oc2C)ccc1=O,-1.74%
20,O=C(NC[C@]1(O)CCN(Cc2ccsc2)C[C@H]1O)c1c[nH]cn1,0.514%
21,O=C1N[C@H]2OCCC[C@H]2[C@H](c2ccccc2C(=O)O)N1,2.62%
22,Cn1ccnc1CNC(=O)CCc1cccc(F)c1,0.293%

row,Structure (SMILES),cytotoxicity at 10 µM
1,CN(C)c1ncc(I)c(C2CCCCN2C)n1 (stereo not given),1.74%
2,O=C(NCc1ccc2c(c1)OCO2)[C@@H]1C=CCN1c1ncccn1,0.146%
3,Cc1cc(C)nc(Nc2ccc(C3CCCCN3)cn2)n1 (stereo not given),11.7%
4,CC(=O)N[C@@H]1CN(S(=O)(=O)c2ccc(Cl)cc2)C[C@H]1O,7.03%
5,NC(=O)C1(Cc2ccc(-c3ccccc3)cc2)CCCNC1 (stereo not given),0.772%
6,CCNC(=O)C1(Cc2ccc(-c3ccccc3)cc2)CCCNC1 (stereo not given),-3.73%
7,c1cnc(Nc2cncc(C3CCCN(c4ncccn4)C3)n2)nc1 (stereo not given),-2.44%
8,COCCS(=O)(=O)Nc1cc(Cl)ccn1,2.62%
9,CNC(=O)C(CC(C)C)NC(=O)c1cccc(-c2n[nH]c(C)n2)c1 (stereo not given),9.04%
10,CNC(=O)CCN(C)CC1(c2ccc(Br)cc2)CC1,-12.5%
11,Cc1cnn(Cc2ccc(NC(=O)N3CCCCC3CO)cc2)c1 (stereo not given),56.1%
12,CNS(=O)(=O)c1ccc(CNC(=O)Nc2ccccn2)s1,-9.11%
13,Cc1c(CS(C)(=O)=O)cccc1NCC1CCCCC1,-8.98%
14,Cc1cc(C)c(CNC(=O)N2CCC(N3CCCCC3)CC2)c(=O)[nH]1,7.53%
15,Cc1cc(C(=O)N2CC(=O)Nc3cnccc32)c(Cl)cc1F,3.07%
16,Cc1ccc(S(=O)(=O)N2CC(C)Oc3ncccc32)c(C)c1 (stereo not given),5.35%
17,Cc1ccc(C)c(S(=O)(=O)NCCC(=O)NCc2ccoc2)c1,-11.5%
18,Cc1nc(C2(NCC(=O)NC(=O)NCC(F)(F)F)CCCCC2)no1,18.4%
19,Cc1nc(NC(=O)c2nn(-c3ccc(F)cc3C)cc2O)n[nH]1,-7.3%
20,N#Cc1nccnc1NCCC1CCN(CC(F)(F)F)CC1,1.6%
21,CC(C)OCCS(=O)(=O)c1ccccc1C#N,8.24%
22,O=C(c1ccc2[nH]cnc2c1)N1CCCC1Cn1cccn1 (stereo not given),-10%

row,Structure (SMILES),cytotoxicity at 10 µM
1,Cc1ccc(C(F)(F)F)cc1NCC(=O)Nc1c(C)nn(C)c1C,-1.86%
2,CC(=O)N1CCc2ccc(S(=O)(=O)N3CCCCC3C)cc21 (stereo not given),-10.3%
3,CC(C)(C)CC(=O)NCC(=O)NCC(O)c1ccc2ccccc2c1 (stereo not given),9.73%
4,CN(C)c1ccc(CNCc2ccc(N3CCOCC3)cc2)cn1,7.17%
5,CN(C(=O)Nc1ccccn1)C1CCCN(c2ccccc2)C1=O (stereo not given),-6.63%
6,Cn1nnnc1SCCC(=O)NCC1Cc2ccccc2O1 (stereo not given),9.35%
7,Cc1ccc(CCCC(=O)N2CCC(CS(N)(=O)=O)CC2)s1,15.6%
8,CC(CC(=O)Nc1ccc(C(=O)N(C)C)c(Cl)c1)n1cccc1 (stereo not given),7.07%
9,CCN(C(=O)CN(CC(N)=O)C(C)C)C1=CCCC1,14.1%
10,COc1ccc(C2CCCN2C(=O)NCCNc2ncccn2)cc1 (stereo not given),-8.18%
11,Cc1ccc(C(=O)O)cc1S(=O)(=O)Nc1nn(-c2ccccc2)cc1C,-8.84%
12,CCCNC(=O)c1nc2c(o1)CN(C(C)=O)C2,-70.6%
13,COc1ccc(N2CCN(Cc3nc(CSC)no3)C(C)C2=O)cc1 (stereo not given),3.28%
14,FC(F)(F)CCc1ccnc(N2CCN(Cc3ccncc3)CC2)n1,-21.2%
15,Cc1nc(N(C)C)ncc1C(=O)NCCc1csc(-c2ccncc2)n1,1.39%
16,CCC(=O)Nc1cccc(OCC(=O)N(C)Cc2cc(COC)[nH]n2)c1,1.79%
17,COCc1ccc(C(=O)N2CCN(CC=C(C)C)[C@@H]3CS(=O)(=O)C[C@@H]32)o1,17.2%
18,O=C(NC1CCCN(CCc2ccccc2)C1)c1cnccn1 (stereo not given),7.95%
19,COc1cccc2c1OCC(C(=O)N1CCSCC1)C2 (stereo not given),1.88%
20,CC1c2cccn2CCN1C(=O)CCc1nc(-c2ccccc2)no1 (stereo not given),0.45%
21,O=S(=O)(NC1CCCN(c2ncccn2)C1)N1CCCCCC1 (stereo not given),12.7%
22,C[C@@H]1CN(C(=O)c2ccc(=O)[nH]c2)CC[C@@]1(O)C1CCOCC1,-1.59%

row,Structure (SMILES),cytotoxicity at 10 µM
1,Fc1cccc(C2(CNC3CCSC3)CCOCC2)c1 (stereo not given),-1.86%
2,O=c1cc(C2CCNCC2)nc(CCc2ccccn2)[nH]1,-0.226%
3,CCn1c(C2CCN(C(=O)CCc3cc(Cl)no3)CC2)nn(C)c1=O,-7.09%
4,CSc1ccccc1C(C(=O)O)N(C)CC1CCOCC1 (stereo not given),4.93%
5,O=C(NCc1cc2n(n1)CCCNC2)c1cn2cc(Cl)ccc2n1,-10.1%
6,c1ccc(C2CCCN2C2CCSCC2)nc1 (stereo not given),9.03%
7,Cc1cc(C[C@@H]2COC[C@@H]2NC(=O)Cn2c(=O)oc3ccccc32)on1,-14%
8,Cc1ccc(F)cc1S(=O)(=O)Nc1ccc2c(C(=O)O)c[nH]c2c1,-3.53%
9,CN(Cc1ccco1)C(=O)CN1CCOC(Cn2cncn2)C1 (stereo not given),-7.36%
10,CCc1c(C(=O)N2CCN(c3cnccn3)CC2)cnn1C(C)(C)C,-13%
11,O=C(c1cc(C2CC2)[nH]n1)N1CCN(Cc2ccncc2)CC1,-10.9%
12,CC1COCCN1Cc1nc(-c2ccc(F)cc2)no1 (stereo not given),-9.4%
13,CC(C)c1cnc(CN2CCCC(c3cc(C(N)=O)[nH]n3)C2)o1 (stereo not given),-13.5%
14,Cc1n[nH]c(C)c1C1COCCN1C(=O)c1ccc(Cl)o1 (stereo not given),-1.01%
15,CCC1c2ccsc2CCN1C(=O)NCCc1ccccn1 (stereo not given),-12.4%
16,CCC1c2ccsc2CCN1C(=O)NCc1ccc(C)nc1 (stereo not given),-3.75%
17,Cc1nc(C)c(CC(=O)Nc2nnc(C3CC3)s2)c(=O)[nH]1,-11.2%
18,Fc1ccc(-c2nc(CN3CCCCC3Cn3cncn3)co2)cc1 (stereo not given),-8.18%
19,CCc1nc(CN2CCOC(Cn3nc(C)cc3C)C2)no1 (stereo not given),4.36%
20,O=C(CCc1ccc2c(c1)OCO2)N1CCCCC1Cn1cccn1 (stereo not given),-17.2%
21,Cc1cnn(CC2CCCCN2C(=O)c2cccc(C(N)=O)c2)c1 (stereo not given),-0.775%
22,Cc1cnn(CC2CCCCN2C(=O)c2ccc(CN(C)C)cc2)c1 (stereo not given),-11.4%

row,Structure (SMILES),cytotoxicity at 10 µM
1,Cc1cn2c(n1)CCC(NC(=O)c1cncnc1C)C2 (stereo not given),-3.56%
2,CCc1nc(C2CCCN2Cc2nnc(CC)o2)no1 (stereo not given),-5.36%
3,O=C(CN1CCN(c2ccc3nncn3n2)CC1)NC1CCCC1,-33.9%
4,CCn1cnnc1CNC(=O)N1CCN(c2cccs2)CC1,-2.07%
5,COc1ccc(CC(=O)N2CCc3nnc(N(C)C)cc3C2)cc1F,-9.5%
6,CCOCC(O)CN1CCN(C(=O)c2ccccc2Cl)CC1 (stereo not given),-1.96%
7,Cc1cc(C2CCCN(CCc3ccccn3)C2)n[nH]1 (stereo not given),-10.4%
8,O=C(c1ccn(-c2cccc(Cl)c2)n1)N1CCN(C2CC2)CC1,-7.03%
9,CC(C)n1c(=O)c2ccccc2n(CCN(C)C)c1=O,0.616%
10,CN(C)CCCN(Cc1ccco1)Cc1ccnn1C1CCCCO1 (stereo not given),-2.52%
11,Cc1nnc(N2CC[C@H]3C[C@@H](C(=O)N4CCCC4)O[C@H]3C2)s1,-70.6%
12,OC(CN1CCN(Cc2ccc(F)cc2)CC1)C1CC1 (stereo not given),-23.4%
13,CNC(C(=O)OC)c1cc(F)ccc1F (stereo not given),-1.07%
14,CN(C)C(=O)CO[C@H]1CN(Cc2ccsc2)[C@@H]2COC[C@H]12,8.44%
15,O=C(CN1CCC[C@@H]1C(=O)O)NCCOc1cccc(C(F)(F)F)c1,-1.7%
16,COCc1ncn2c1CN(S(=O)(=O)Cc1ccc(C)cc1)CC2,0.854%
17,COCCN1CCO[C@@H]2CN(Cc3ccc(C)o3)C[C@@H]2C1,-7.24%
18,NCC1CCCCN1C(=O)Cc1cccc(Br)c1 (stereo not given),0.907%
19,NCC1CCCCN1C(=O)Cc1ccc(F)c(F)c1 (stereo not given),-1.5%
20,O=C(c1cccnc1)N1C[C@@H](c2ccccc2)[C@@]2(CCNC2=O)C1,-6.23%
21,Cc1cc(CN2CCO[C@H]3[C@H](OCc4csc(C)n4)CC[C@@H]32)no1,5.86%
22,CCC=C(C)C(=O)NCc1ccc(OC)nc1,-4.13%

# Source: ChEMBL document CHEMBL4513216, “Probing the Open Global Health Chemical Diversity Library for Multistage-Active Starting Points for Next-Generation Antimalarials” (ACS Infect Dis, 2020)
